Measured values reported in ChEMBL document CHEMBL1124462, “Synthesis, DNA binding, and biological evaluation of synthetic precursors and novel analogues of netropsin” (J Med Chem, 1989).
≈ marks a conversion by molar mass, not a printed value.

Assays:
Vero [1] = assay: Minimum cytotoxic concentration required to cause a microscopically detectable alteration of normal cell morphology and show antiviral activity in african green monkey (Vero B) cells; format: functional; conditions: Chlorocebus sabaeus
Raji = assay: Dose required to inhibit Human B-Lymphoblast (Raji) cell proliferation by 50%; format: functional; conditions: read-out: CD50 (the source's name)
FM3A = assay: In vitro inhibition of FM3A (murine mammary carcinoma) cell proliferation.; format: functional; conditions: Mus musculus, read-out: CD50 (the source's name)
HeLa [2] = assay: Minimum inhibitory concentration required to reduce Coxsackie virus B4 induced cytopathogenicity by 50% in HeLa cells; format: functional; conditions: Homo sapiens
Method in brief: (§1)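 Cell cultures (PRK, HeLa or Vero B) are infected at 100 × CCID50. Cytopathogenicity is recorded once it reaches completion in the untreated virus-infected controls. The minimum inhibitory concentration is given in μg/mL.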

HeLa [3] = assay: Minimum cytotoxic concentration required to cause a microscopically detectable alteration of normal cell morphology and show antiviral activity in HeLa cells; format: functional; conditions: Homo sapiens
Method in brief: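 HeLa cell cultures exposed to compound for the same duration as the antiviral assay, then examined microscopically. The minimum cytotoxic concentration is the lowest level causing detectable alteration of normal cell morphology. Values are in μg/mL.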

L1210 = assay: Dose required to inhibit Murine leukemia (L1210) cell proliferation by 50%; format: functional; conditions: Mus musculus, read-out: CD50 (the source's name)
Human alphaherpesvirus 2 = assay: Minimum inhibitory concentration required to reduce herpes simplex virus-2(G) induced cytopathogenicity by 50% in primary rabbit kidney cells (PRK); format: functional; method in brief: as §1
Human alphaherpesvirus 1 = assay: Minimum inhibitory concentration required to reduce herpes simplex virus-1 (KOS) induced cytopathogenicity by 50% in primary rabbit kidney cells(PRK); format: functional; method in brief: as §1
[4] = tested on: Vesicular stomatitis virus; assay: (§2) Minimum inhibitory concentration required to reduce vesicular stomatitis virus induced cytopathogenicity by 50% in primary rabbit kidney cells (PRK); format: functional
Oryctolagus cuniculus = species on record: Oryctolagus cuniculus; assay: Minimum cytotoxic concentration required to cause a microscopically detectable alteration of normal cell morphology and show antiviral activity in primary rabbit kidney (PRK) cells; format: functional
[5] = Dose required to inhibit Human T-Lymphoblast (Molt/4F) cell proliferation by 50%; format: functional; conditions: read-out: CD50 (the source's name)
Sindbis virus = assay: Minimum inhibitory concentration required to reduce Sindbis virus induced cytopathogenicity by 50% in african green monkey (VeroB) cells; format: functional; method in brief: as §1
Vero [6] = assay: Minimum inhibitory concentration required to reduce parainfluenza virus-3 induced cytopathogenicity by 50% in african green monkey (VeroB) cells; format: functional, Human respirovirus 3; conditions: Chlorocebus sabaeus; method in brief: as §1
[7] = tested on: Mammalian orthoreovirus 1; assay: Minimum inhibitory concentration required to reduce reovirus-1 induced cytopathogenicity by 50% in african green monkey (VeroB)cells; format: functional; method in brief: as §1
Semliki Forest virus = assay: Minimum inhibitory concentration required to reduce semliki forest virus induced cytopathogenicity by 50% in african green monkey (VeroB) cells; format: functional; method in brief: as §1
Nucleic Acid [8] = assay: Association constant against the polynucleotide poly(dA-dT); format: nucleic-acid assay
Method in brief: (§3)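 Competition with ethidium bromide binding at 25 °C in 0.01 M cacodylate buffer, pH 7.0, with 1.26 μM ethidium bromide and 1 μM polynucleotide. Bound ethidium is estimated from its fluorescence increase (V = 34 for poly(dA-dT), 25 for poly(dG-dC)). IC50 for 50% ethidium displacement comes from a fitted competition sigmoid. Kapp is calculated from IC50 assuming a binding size of four base pairs.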

Nucleic Acid [9] = assay: Ratio of association constant of poly(dA-dT) and poly(dG-dC); format: nucleic-acid assay
Method in brief: (§4)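 Kapp for poly(dA-dT) and for poly(dG-dC) is each determined by ethidium bromide competition in 0.01 M cacodylate, pH 7.0, 25 °C, with 1.26 μM ethidium and 1 μM polynucleotide. IC50 comes from a fitted competition sigmoid and is converted to Kapp assuming a four-base-pair binding size. The ratio is taken between the two polynucleotides.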

Nucleic Acid [10] = assay: Association constant against polynucleotide poly (dG-dC); format: nucleic-acid assay; method in brief: as §3
Vero [11] = assay: Minimum inhibitory concentration required to reduce Coxsackie virus B4 induced cytopathogenicity by 50% in african green monkey (VeroB) cells; format: functional, Coxsackievirus B4; conditions: Chlorocebus sabaeus; method in brief: as §1
[12] = Dose required to inhibit Murine mammary carcinoma (FM3A) cell proliferation by 50%; format: functional; conditions: Mus musculus, read-out: CD50 (the source's name)
HeLa [13] = assay: Minimum inhibitory concentration required to reduce polio virus -1 induced cytopathogenicity by 50% in HeLa cells; format: functional; conditions: Homo sapiens
HeLa [14] = assay: Minimum inhibitory concentration required to reduce vesicular stomatitis virus induced cytopathogenicity by 50% in HeLa cells; format: functional; conditions: Homo sapiens
Nucleic Acid [15] = assay: Association constant against the polynucleotide poly (dA-dT).; format: nucleic-acid assay; method in brief: as §3
Nucleic Acid [16] = assay: Ratio of association constant of poly (dA-dT) and poly (dG-dC); format: nucleic-acid assay; method in brief: as §4
[17] = Minimum inhibitory concentration required to reduce herpes simplex virus-1 (KOS)induced cytopathogenicity by 50% in primary rabbit kidney cells (PRK); format: functional; conditions: Oryctolagus cuniculus
[18] = Minimum inhibitory concentration required to reduce herpes simplex virus-2 (G)induced cytopathogenicity by 50% in primary rabbit kidney cells (PRK); format: functional; conditions: Oryctolagus cuniculus
[19] = as §2; format: functional; conditions: Oryctolagus cuniculus

Row | SMILES | MCC (Vero [1]) [µg/mL] | CC50 (Raji) [µg/mL] | MIC (HeLa [2]) [µg/mL] | MCC (HeLa [3]) [µg/mL] | CC50 (L1210) [µg/mL] | MIC (Human alphaherpesvirus 2) [µg/mL] | MIC (Human alphaherpesvirus 1) [µg/mL] | MIC [4] [µg/mL] | MCC (Oryctolagus cuniculus) [µg/mL] | CC50 [5] [µg/mL] | MIC (Sindbis virus) [µg/mL] | MIC (Vero [6]) [µg/mL] | MIC [7] [µg/mL] | MIC (Semliki Forest virus) [µg/mL] | K app (Nucleic Acid [10]) [M⁻¹] | MIC (Vero [11]) [µg/mL] | MIC (HeLa [13]) [µg/mL] | MIC (HeLa [14]) [µg/mL] | MIC [17] [µg/mL] | MIC [18] [µg/mL] | other results
1 | Cn1cc([N+](=O)[O-])cc1C(=O)NCCCNCCCCN | > 400 | > 200 | > 400 | > 400 | > 200 | > 200 | > 200 | > 400 | >400 | > 200 | > 400 | > 200 | > 100 | > 400 | 420000 | > 200 |  |  |  |  | CC50 (FM3A): > 200 µg/mL; K app (Nucleic Acid [8]): 1e+06 M⁻¹; Ratio (Nucleic Acid [9]): 2.38
2 | Cn1cc(NC(=O)c2cc(NC(=O)CNC(=N)N)cn2C)cc1C(=O)NCCC(=N)N [NETROPSIN] | > 400 | 139 (≈ 323 µM) | > 100 | > 100 | 295 (≈ 685 µM) |  |  |  | >400 | > 100 | > 400 | > 400 | > 400 | > 400 | 31000 | > 400 | > 100 | > 100 | > 400 | > 400 | CC50 [12]: 321 µg/mL (≈ 746 µM); K app (Nucleic Acid [15]): 7.3e+08 M⁻¹; Ratio (Nucleic Acid [16]): 23500; MIC [19]: > 400 µg/mL
3 | Cn1cc(NC(=O)c2cc([N+](=O)[O-])cn2C)cc1C(=O)NCCC(=N)N | 400 | > 100 | > 400 | > 400 | > 100 | > 200 | > 200 | > 100 | 400 | > 100 | > 300 | > 200 | > 100 | 300 (≈ 830 µM) | < 100 | > 200 |  |  |  |  | K app (Nucleic Acid [8]): 12000 M⁻¹; Ratio (Nucleic Acid [9]): > 120
4 | NC(=O)c1ncn([C@@H]2O[C@H](CO)[C@@H](O)[C@H]2O)n1 [RIBAVIRIN] | > 400 |  | 70 (≈ 287 µM) | > 200 |  |  |  |  | >400 |  | 70 (≈ 287 µM) | 20 (≈ 81.9 µM) | 20 (≈ 81.9 µM) | 150 (≈ 614 µM) |  | 70 (≈ 287 µM) | 70 (≈ 287 µM) | 20 (≈ 81.9 µM) | > 400 | > 400 | MIC [19]: > 400 µg/mL
5 | Nc1ncnc2c1ncn2C[C@H](O)CO [(S)-DHPA] | > 400 |  | > 400 | > 400 |  | > 400 | > 400 | 70 (≈ 335 µM) | >400 |  | > 400 | 7 (≈ 33.5 µM) | 20 (≈ 95.6 µM) | > 400 |  | 200 (≈ 956 µM) |  | 20 (≈ 95.6 µM) |  |  | 
6 | CC(NC(=O)c1cc(NC(=O)c2cc([N+](=O)[O-])cn2C)cn1C)C(=O)OC(C)(C)C (stereo not drawn) | > 100 | 33.8 (≈ 80.6 µM) | > 100 | > 100 | 37.8 (≈ 90.1 µM) | > 40 | > 40 | > 40 | >100 | 26.6 (≈ 63.4 µM) | > 40 | 20 (≈ 47.7 µM) | > 40 | > 40 | 400 | 20 (≈ 47.7 µM) | > 40 |  |  |  | CC50 (FM3A): 27.7 µg/mL (≈ 66 µM); K app (Nucleic Acid [15]): 200 M⁻¹; Ratio (Nucleic Acid [16]): 0.5
7 | Nc1nccc2c1ncn2[C@@H]1C[C@H](CO)[C@@H](O)[C@H]1O [3-DEAZAARISTEROMYCIN A] | > 400 |  | > 400 | > 400 |  |  |  |  | >400 |  | > 400 | 0.4 (≈ 1.51 µM) | 0.2 (≈ 0.757 µM) | > 400 |  | 70 (≈ 265 µM) |  | 2 (≈ 7.57 µM) | > 400 | > 400 | MIC [19]: 2 µg/mL (≈ 7.57 µM)
